In brackets after ≈: the same amount, converted by molar mass. Activity calls are given as the source filed them. The rule behind the calls is not given here.
Experiments:
rhinovirus A2 [1] = test: Antirhinovirus activity was determined by the ability to inhibit the HRV-2( human rhinovirus type -2) virus by plaque reduction assay in vitro; IA is inactive; format: functional, organism-based
Summary of the method: (§1)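 Plaque reduction assay against human rhinovirus type 2 (HRV-2), following an earlier reported method. The value is the MIC, the minimum inhibitory concentration.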

rhinovirus A2 [2] = test: Antirhinovirus activity was assessed and the maximum testable concentration that causes no apparent effects on the cell monolayers was determined against HRV-2 virus in vitro.; format: functional, human rhinovirus type 2
rhinovirus A2 [3] = test: Antiviral activity determined by ability to inhibit the HRV-2( human rhinovirus type -2) virus by plaque reduction assay in vitro; format: functional; conditions: Rhinovirus A; summary of the method: as §1
Human rhinovirus sp. = test: Mean of MIC's was determined for the five types of virus like HRV-2, HRV-1A,HRV-22,HRV-41 and HRV-50; format: functional
Summary of the method: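 MIC measured by plaque reduction against HRV-2 first. The value is the mean of the MICs across these five serotypes.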

rhinovirus B86 = test: Tested for antirhinoviral activity against the rhinovirus serotype 86; format: functional; conditions: Rhinovirus B
Summary of the method: (§2)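 Selected compounds were tested across a 15-serotype rhinovirus panel: the five secondary serotypes plus 10 more. An MIC was recorded for each serotype. MIC80, the concentration inhibiting 80% of serotypes tested, was also derived from this panel.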

rhinovirus A21 = test: Tested for antirhinoviral activity against the rhinovirus serotype 21; format: functional; conditions: Rhinovirus A; summary of the method: as §2
rhinovirus A41 = test: Tested for antirhinoviral activity against the rhinovirus serotype 41; format: functional; conditions: Rhinovirus A; summary of the method: as §2
rhinovirus B14 = test: Tested for antirhinoviral activity against the rhinovirus serotype 14; format: functional, human rhinovirus type 14; conditions: Rhinovirus B; summary of the method: as §2
rhinovirus A1B [4] = test: Tested for antirhinoviral activity against the rhinovirus serotype 1B; format: functional, human rhinovirus type 1b; conditions: Rhinovirus A; summary of the method: as §2
rhinovirus A2 [5] = test: Antirhinovirus activity was determined by the ability to inhibit the HRV-2 (human rhinovirus type -2) virus by plaque reduction assay in vitro; format: functional; conditions: Rhinovirus A; summary of the method: as §1
Human rhinovirus 1A = test: Tested for antirhinoviral activity against the rhinovirus serotype 1A; format: functional; summary of the method: as §2
[6] = Partition coefficient (logP); format: physicochemical; conditions: octanol/water
rhinovirus A15 = test: Tested for antirhinoviral activity against the rhinovirus serotype 15; format: functional; conditions: Rhinovirus A; summary of the method: as §2
rhinovirus A50 = test: Tested for antirhinoviral activity against the rhinovirus serotype 50; format: functional; conditions: Rhinovirus A; summary of the method: as §2
rhinovirus A89 = test: Tested for antirhinoviral activity against the rhinovirus serotype 89; format: functional, human rhinovirus type 89; conditions: Rhinovirus A; summary of the method: as §2
rhinovirus A2 [7] = test: Tested for antirhinoviral activity against the rhinovirus serotype 2; format: functional, human rhinovirus type 2; conditions: Rhinovirus A; summary of the method: as §2
rhinovirus A67 = test: Tested for antirhinoviral activity against the rhinovirus serotype 67; format: functional; conditions: Rhinovirus A; summary of the method: as §2
rhinovirus A22 = test: Tested for antirhinoviral activity against the rhinovirus serotype 22; format: functional; conditions: Rhinovirus A; summary of the method: as §2
rhinovirus A30 = test: Tested for antirhinoviral activity against the rhinovirus serotype 30; format: functional; conditions: Rhinovirus A; summary of the method: as §2
rhinovirus A25 [8] = test: Tested for antirhinoviral activity against the rhinovirus serotype 25; format: functional; conditions: Rhinovirus A; summary of the method: as §2
[9] = system: human rhinovirus (15-serotype panel); test: Antirhinovirus activity was determined by the ability to inhibit the growth of 80% of a panel of 15 human rhinovirus serotypes
rhinovirus B6 = test: Tested for antirhinoviral activity against the rhinovirus serotype 6; format: functional; conditions: Rhinovirus B; summary of the method: as §2
rhinovirus A1B [10] = test: Tested for antirhinoviral activity against the rhinovirus serotype 1B; IA is inactive; format: functional, organism-based; conditions: human rhinovirus type 1b; summary of the method: as §2
rhinovirus A25 [11] = test: Tested for antirhinoviral activity against the rhinovirus serotype 25; IA is inactive; format: functional, organism-based; summary of the method: as §2

SMILES	MTL (rhinovirus A2 [2])	MIC (rhinovirus A2 [3])	MIC (Human rhinovirus sp.)	MIC (rhinovirus B86)	MIC (rhinovirus A21)	MIC (rhinovirus A41)	MIC (rhinovirus B14)	MIC (rhinovirus A1B [4])	MIC (Human rhinovirus 1A)	logP [6]	MIC (rhinovirus A15)	MIC (rhinovirus A50)	MIC (rhinovirus A89)	MIC (rhinovirus A2 [7])	MIC (rhinovirus A67)	MIC (rhinovirus A22)	MIC (rhinovirus A30)	MIC (rhinovirus A25 [8])	MIC80 [9]	MIC (rhinovirus B6)	also measured
Cc1cc(CCCCCOc2ccc(C3=NCCO3)cc2C(=O)O)on1	–	–	–	–	–	–	–	–	–	–	–	–	–	–	–	–	–	–	–	–	MIC (rhinovirus A2 [1]): inactive
Cc1cc(CCCCCOc2ccc(C3=NCCO3)cc2F)on1	9.3 µM	0.4 µM (≈ 0.133 µg/mL)	> 9.3 µM	–	–	–	–	–	–	–	–	–	–	–	–	–	–	–	–	–	–
Cc1cc(CCCCCOc2ccc(C3=NCCO3)cc2Br)on1	7.9 µM	–	0.4 µM (≈ 0.157 µg/mL)	1.4 µM (≈ 0.551 µg/mL)	0.01 µM (≈ 0.00393 µg/mL)	1.4 µM (≈ 0.551 µg/mL)	2 µM (≈ 0.787 µg/mL)	0.1 µM (≈ 0.0393 µg/mL)	0.5 µM (≈ 0.197 µg/mL)	4.42	0.2 µM (≈ 0.0787 µg/mL)	0.1 µM (≈ 0.0393 µg/mL)	0.02 µM (≈ 0.00787 µg/mL)	0.05 µM (≈ 0.0197 µg/mL)	0.2 µM (≈ 0.0787 µg/mL)	0.05 µM (≈ 0.0197 µg/mL)	0.08 µM (≈ 0.0315 µg/mL)	1.8 µM (≈ 0.708 µg/mL)	1.4 µM (≈ 0.551 µg/mL)	1.1 µM (≈ 0.433 µg/mL)	MIC (rhinovirus A2 [5]): 0.04 µM (≈ 0.0157 µg/mL)
Cc1cc(CCCCCOc2ccc(C3=NCCO3)cc2)on1	9.9 µM	1.1 µM (≈ 0.346 µg/mL)	5.2 µM (≈ 1.63 µg/mL)	0.2 µM (≈ 0.0629 µg/mL)	1.2 µM (≈ 0.377 µg/mL)	15 µM (≈ 4.72 µg/mL)	0.7 µM (≈ 0.22 µg/mL)	–	7 µM (≈ 2.2 µg/mL)	–	1.5 µM (≈ 0.472 µg/mL)	1.5 µM (≈ 0.472 µg/mL)	0.4 µM (≈ 0.126 µg/mL)	1.1 µM (≈ 0.346 µg/mL)	2.4 µM (≈ 0.755 µg/mL)	0.9 µM (≈ 0.283 µg/mL)	0.3 µM (≈ 0.0943 µg/mL)	–	7 µM (≈ 2.2 µg/mL)	0.06 µM (≈ 0.0189 µg/mL)	MIC (rhinovirus A1B [10]): inactive; MIC (rhinovirus A25 [11]): inactive
Cc1cc(CCCCCOc2ccc(C3=NCCO3)cc2C(F)F)on1	17 µM	0.06 µM (≈ 0.0219 µg/mL)	1 µM (≈ 0.364 µg/mL)	1.7 µM (≈ 0.619 µg/mL)	0.05 µM (≈ 0.0182 µg/mL)	2 µM (≈ 0.729 µg/mL)	2 µM (≈ 0.729 µg/mL)	0.08 µM (≈ 0.0292 µg/mL)	0.8 µM (≈ 0.292 µg/mL)	4.59	0.2 µM (≈ 0.0729 µg/mL)	2 µM (≈ 0.729 µg/mL)	0.02 µM (≈ 0.00729 µg/mL)	0.05 µM (≈ 0.0182 µg/mL)	0.2 µM (≈ 0.0729 µg/mL)	0.05 µM (≈ 0.0182 µg/mL)	0.09 µM (≈ 0.0328 µg/mL)	0.9 µM (≈ 0.328 µg/mL)	2 µM (≈ 0.729 µg/mL)	0.3 µM (≈ 0.109 µg/mL)	–
CC(=O)c1cc(C2=NCCO2)ccc1OCCCCCc1cc(C)no1	6.5 µM	0.1 µM (≈ 0.0356 µg/mL)	1.1 µM (≈ 0.392 µg/mL)	6.5 µM (≈ 2.32 µg/mL)	5.3 µM (≈ 1.89 µg/mL)	2.9 µM (≈ 1.03 µg/mL)	7.3 µM (≈ 2.6 µg/mL)	0.3 µM (≈ 0.107 µg/mL)	2.2 µM (≈ 0.784 µg/mL)	3.28	0.4 µM (≈ 0.143 µg/mL)	0.2 µM (≈ 0.0713 µg/mL)	2 µM (≈ 0.713 µg/mL)	0.1 µM (≈ 0.0356 µg/mL)	0.6 µM (≈ 0.214 µg/mL)	0.1 µM (≈ 0.0356 µg/mL)	0.3 µM (≈ 0.107 µg/mL)	2.2 µM (≈ 0.784 µg/mL)	5.1 µM (≈ 1.82 µg/mL)	5.1 µM (≈ 1.82 µg/mL)	–
